Measured values taken from ChEMBL document CHEMBL1153726, “Synthesis and anticancer activity of sclerophytin-inspired hydroisobenzofurans” (Bioorg Med Chem Lett, 2009).

Assay: Antitumor activity against human KB3 cells after 96 hrs by MTT assay
Format: functional, cell-based
Details: KB3, 96 h
Summary of the method: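 Human KB-3 carcinoma cells exposed to increasing compound concentrations; viability read by MTT colorimetric assay after 96 h. Values are means of triplicate assays, expressed relative to untreated controls.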

Structure (SMILES)	IC50 [µM]
C=C(C)[C@H]1CC=C(C)[C@@]2(O)[C@@H]1[C@H](c1cccc(Cl)c1Cl)O[C@@H]2C(=O)OCC	5
C=C(C)[C@H]1CC=C(C)[C@@]2(O)[C@@H]1[C@H](c1ccccc1Br)O[C@@H]2C(=O)OC	5
